Measured values from different studies.
Each line is one published result; the experiments were not run side by side.

NCc1ccc(-c2nn(Cc3ccncc3)c3ccccc23)o1  AUC(0-t) (male CD-1 mouse; plasma; intraperitoneal; 30 mg/kg): 5240 ng·h/mL
O=C1CCC(N2Cc3cc(C4CCN(Cc5ccccc5)CC4)ccc3C2=O)C(=O)N1 (stereo not shown)  AUC(0-inf) (male CD-1 mouse; plasma; intravenous; 1 mg/kg): 355 ng·h/mL
Cc1nc2ccc(OCc3ccc(C(F)(F)F)cc3)cc2[nH]1  AUC(0-inf) (male BALB/c mouse; plasma; intravenous; 1 mg/kg): 3800 ng·h/mL
CCOC(=O)c1c(NC(=O)CNC(C)C)sc2c1CCCCC2  AUC(0-inf) (male mouse; plasma; intraperitoneal; 5 mg/kg; single dose): 311 ng·h/mL
COCC(=O)N1CCc2[nH]c3c(Cl)c(Cl)ccc3c2[C@@H]1C  AUC(0-inf) (C57BL/6 mouse; blood; intravenous; 1 mg/kg): 3.28 µM·h
CC(C)[C@@H](CS(=O)(=O)C(C)C)N1C(=O)[C@@](C)(CC(=O)O)C[C@H](c2cccc(Cl)c2)[C@H]1c1ccc(Cl)cc1  AUC(0-inf) (FVB mouse; brain; oral; 20 mg/kg; single dose): 36.3 ng·h/mL
COc1cccc2c(N3CCC(CCP(=O)(O)O)CC3)ncnc12  AUC(0-inf) (female C57BL/6 mouse; brain; subcutaneous; 50 mg/kg): 751 ng·h/mL
NCc1ccc(-c2nn(Cc3ccccc3)c3ccccc23)o1  AUC(0-t) (male CD-1 mouse; plasma; intravenous; 5 mg/kg): 1310 ng·h/mL
C[C@@H]1COCCN1c1cc(=O)n2c(n1)N(Cc1cncc(Cl)c1)[C@H](C(F)(F)F)CC2  AUC(0-inf) (C57BL/6 mouse; plasma; intraperitoneal; 10 mg/kg; single dose): 3280 ng·h/mL
NCc1cc2c(cc1F)C(=O)N(C1CCC(=O)NC1=O)C2 (stereo not shown)  AUC(0-inf) (male CD-1 mouse; plasma; oral; 10 mg/kg): 262 ng·h/mL
CN(C)C(=O)c1cc2cnc(Nc3ccc(-c4ccc5c(=O)cc(N6CCOCC6)oc5c4)cc3)nc2n1C1CCCC1.Cl  AUC(0-inf) (BALB/c mouse; plasma; intravenous; 2 mg/kg): 2790 ng·h/mL
OCc1nc2ccc(NCc3ccc(C(F)(F)F)cc3)cc2[nH]1  AUC(0-inf) (male BALB/c mouse; plasma; intravenous; 1 mg/kg): 482 ng·h/mL
Cc1ccc(CCC(=O)Nc2nnc(S(N)(=O)=O)s2)cc1  AUC (male BALB/c mouse; plasma; oral; 20 mg/kg): 12.5 µM·h
